Results taken from ChEMBL document CHEMBL1145833, “Studies on the synthesis and biological properties of non-carrier-added [(125)I and (131)I]-labeled arylalkylidenebisphosphonates: potent bone-seekers for diagnosis and therapy of malignant osseous lesions” (J Med Chem, 2003).

Assays:
Conditions in all cases: in vivo
Mus musculus [1] = species on record: Mus musculus; experiment: Distribution of compound in liver tissue of mice after 5 hr injection time was determined; type: ADME, organism-based
In short: (§1)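 Healthy athymic nude mice (balb/c nu/nu, 20–25 g, both sexes) received 50–400 KBq radioiodinated bisphosphonate in 100 µL phosphate buffer pH 6–7 by tail-vein injection. Three animals were sacrificed per time point. Tissues were excised, weighed and gamma-counted. Values are % injected dose per gram tissue, mean ± 1 SD, n = 3.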

Mus musculus [2] = species on record: Mus musculus; experiment: Distribution of compound in lungs tissue of mice after 0.5 h injection time was determined; type: ADME, organism-based, Lung; in short: as §1
Mus musculus [3] = species on record: Mus musculus; experiment: Distribution of compound in lungs tissue of mice after 2 hr injection time was determined; type: ADME, organism-based, Lung; in short: as §1
Mus musculus [4] = species on record: Mus musculus; experiment: Distribution of compound in lungs tissue of mice after 24 hr injection time was determined; type: ADME, organism-based, Lung; in short: as §1
Mus musculus [5] = species on record: Mus musculus; experiment: Distribution of compound in lungs tissue of mice after 5 hr injection time was determined; type: ADME, organism-based, Lung; in short: as §1
Mus musculus [6] = species on record: Mus musculus; experiment: Distribution of compound in skull tissue of mice after 0.5 hr injection time was determined; type: ADME, organism-based; in short: as §1
Mus musculus [7] = species on record: Mus musculus; experiment: Distribution of compound in skull tissue of mice after 2 hr injection time was determined; type: ADME, organism-based; in short: as §1
Mus musculus [8] = species on record: Mus musculus; experiment: Distribution of compound in skull tissue of mice after 24 hr injection time was determined; type: ADME, organism-based; in short: as §1
Mus musculus [9] = species on record: Mus musculus; experiment: Distribution of compound in skull tissue of mice after 5 h injection time was determined; type: ADME, organism-based; in short: as §1
Mus musculus [10] = species on record: Mus musculus; experiment: Distribution of compound in spleen tissue of mice after 0.5 hr injection time was determined; type: ADME, organism-based; in short: as §1
Mus musculus [11] = species on record: Mus musculus; experiment: Distribution of compound in kidneys tissue of mice after 0.5 hr injection time was determined; type: ADME, organism-based, Kidney; in short: as §1
Mus musculus [12] = species on record: Mus musculus; experiment: Distribution of compound in kidneys tissue of mice after 2 hr injection time was determined; type: ADME, organism-based, Kidney; in short: as §1
Mus musculus [13] = species on record: Mus musculus; experiment: Distribution of compound in kidneys tissue of mice after 24 hr injection time was determined; type: ADME, organism-based, Kidney; in short: as §1
Mus musculus [14] = species on record: Mus musculus; experiment: Distribution of compound in kidneys tissue of mice after 5 hr injection time was determined; type: ADME, organism-based, Kidney; in short: as §1
Mus musculus [15] = species on record: Mus musculus; experiment: Distribution of compound in liver tissue of mice after 0.5 hr injection time was determined; type: ADME, organism-based; in short: as §1
Mus musculus [16] = species on record: Mus musculus; experiment: Distribution of compound in liver tissue of mice after 24 hr injection time was determined; type: ADME, organism-based; in short: as §1
Mus musculus [17] = species on record: Mus musculus; experiment: Distribution of compound in heart tissue of mice after 2 hr injection time was determined; type: ADME, organism-based; in short: as §1
Mus musculus [18] = species on record: Mus musculus; experiment: Distribution of compound in heart tissue of mice after 24 hr injection time was determined; type: ADME, organism-based; in short: as §1
Mus musculus [19] = species on record: Mus musculus; experiment: Distribution of compound in heart tissue of mice after 5 hr injection time was determined; type: ADME, organism-based; in short: as §1
Mus musculus [20] = species on record: Mus musculus; experiment: Distribution of compound in intestine tissue of mice after 0.5 hr injection time was determined; type: ADME, organism-based; in short: as §1
Mus musculus [21] = species on record: Mus musculus; experiment: Distribution of compound in intestine tissue of mice after 2 hr injection time was determined; type: ADME, organism-based; in short: as §1
Mus musculus [22] = species on record: Mus musculus; experiment: Distribution of compound in intestine tissue of mice after 24 hr injection time was determined; type: ADME, organism-based; in short: as §1
Mus musculus [23] = species on record: Mus musculus; experiment: Distribution of compound in intestine tissue of mice after 5 hr injection time was determined; type: ADME, organism-based; in short: as §1
Mus musculus [24] = species on record: Mus musculus; experiment: Distribution of compound in spleen tissue of mice after 2 hr injection time was determined; type: ADME, organism-based; in short: as §1
Mus musculus [25] = species on record: Mus musculus; experiment: Distribution of compound in spleen tissue of mice after 24 hr injection time was determined; type: ADME, organism-based; in short: as §1
Mus musculus [26] = species on record: Mus musculus; experiment: Distribution of compound in spleen tissue of mice after 5 h injection time was determined; type: ADME, organism-based; in short: as §1
Mus musculus [27] = species on record: Mus musculus; experiment: Distribution of compound in stomach tissue of mice after 0.5 hr injection time was determined; type: ADME, organism-based; in short: as §1
Mus musculus [28] = species on record: Mus musculus; experiment: Distribution of compound in stomach tissue of mice after 2 hr injection time was determined; type: ADME, organism-based; in short: as §1
Mus musculus [29] = species on record: Mus musculus; experiment: Distribution of compound in stomach tissue of mice after 24 hr injection time was determined; type: ADME, organism-based; in short: as §1
Mus musculus [30] = species on record: Mus musculus; experiment: Distribution of compound in stomach tissue of mice after 5 hr injection time was determined; type: ADME, organism-based; in short: as §1
Mus musculus [31] = species on record: Mus musculus; experiment: Distribution of compound in thyroid tissue of mice after 0.5 hr injection time was determined; type: ADME, organism-based, Thyroid gland
In short: (§2)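 Healthy athymic nude balb/c nu/nu mice (20–25 g) received 50–400 KBq radioiodinated bisphosphonate in 100 μL phosphate buffer, pH 6–7, by tail-vein injection. Three animals were sacrificed per time point. Thyroid-containing tissue was excised, weighed and gamma-counted. Values are % of injected dose, mean ± 1 SD of three mice.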

Mus musculus [32] = species on record: Mus musculus; experiment: Distribution of compound in thyroid tissue of mice after 2 hr injection time was determined; type: ADME, organism-based, Thyroid gland; in short: as §2
Mus musculus [33] = species on record: Mus musculus; experiment: Distribution of compound in thyroid tissue of mice after 24 h injection time was determined; type: ADME, organism-based, Thyroid gland; in short: as §2
Mus musculus [34] = species on record: Mus musculus; experiment: Distribution of compound in thyroid tissue of mice after 5 h injection time was determined; type: ADME, organism-based, Thyroid gland; in short: as §2
Mus musculus [35] = species on record: Mus musculus; experiment: Distribution of compound in blood tissue of mice after 0.5 hr injection time was determined; type: ADME, organism-based; in short: as §1
Mus musculus [36] = species on record: Mus musculus; experiment: Distribution of compound in blood tissue of mice after 2 hr injection time was determined; type: ADME, organism-based; in short: as §1
Mus musculus [37] = species on record: Mus musculus; experiment: Distribution of compound in blood tissue of mice after 24 hr injection time was determined; type: ADME, organism-based; in short: as §1
Mus musculus [38] = species on record: Mus musculus; experiment: Distribution of compound in blood tissue of mice after 5 h injection time was determined; type: ADME, organism-based; in short: as §1
Mus musculus [39] = species on record: Mus musculus; experiment: Distribution of compound in femur tissue of mice after 0.5 hr injection time was determined; type: ADME, organism-based; in short: as §1
Mus musculus [40] = species on record: Mus musculus; experiment: Distribution of compound in femur tissue of mice after 2 hr injection time was determined; type: ADME, organism-based; in short: as §1
Mus musculus [41] = species on record: Mus musculus; experiment: Distribution of compound in femur tissue of mice after 24 hr injection time was determined; type: ADME, organism-based; in short: as §1
Mus musculus [42] = species on record: Mus musculus; experiment: Distribution of compound in femur tissue of mice after 5 hr injection time was determined; type: ADME, organism-based; in short: as §1
Mus musculus [43] = species on record: Mus musculus; experiment: Distribution of compound in heart tissue of mice after 0.5 hr injection time was determined; type: ADME, organism-based; in short: as §1
Mus musculus [44] = species on record: Mus musculus; experiment: Distribution of compound in liver tissue of mice after 2 h injection time was determined; type: ADME, organism-based; in short: as §1

Structure (SMILES): O=P(O)(O)C(Cc1cccc(I)c1)P(=O)(O)O
- Injected (Mus musculus [1]): 0.94%
- Injected (Mus musculus [2]): 1%
- Injected (Mus musculus [3]): 0.35%
- Injected (Mus musculus [4]): 0.06%
- Injected (Mus musculus [5]): 0.1%
- Injected (Mus musculus [6]): 10.28%
- Injected (Mus musculus [7]): 7.64%
- Injected (Mus musculus [8]): 7.13%
- Injected (Mus musculus [9]): 6.16%
- Injected (Mus musculus [10]): 0.35%
- Injected (Mus musculus [11]): 8.23%
- Injected (Mus musculus [12]): 3.68%
- Injected (Mus musculus [13]): 1.06%
- Injected (Mus musculus [14]): 2.26%
- Injected (Mus musculus [15]): 2.98%
- Injected (Mus musculus [16]): 0.23%
- Injected (Mus musculus [17]): 0.26%
- Injected (Mus musculus [18]): 0.04%
- Injected (Mus musculus [19]): 0.07%
- Injected (Mus musculus [20]): 0.37%
- Injected (Mus musculus [21]): 0.28%
- Injected (Mus musculus [22]): 0.28%
- Injected (Mus musculus [23]): 0.24%
- Injected (Mus musculus [24]): 0.26%
- Injected (Mus musculus [25]): 0.1%
- Injected (Mus musculus [26]): 0.12%
- Injected (Mus musculus [27]): 1.14%
- Injected (Mus musculus [28]): 1.12%
- Injected (Mus musculus [29]): 0.05%
- Injected (Mus musculus [30]): 0.23%
- Injected (Mus musculus [31]): 0.21%
- Injected (Mus musculus [32]): 0.14%
- Injected (Mus musculus [33]): 0.02%
- Injected (Mus musculus [34]): 0.06%
- Injected (Mus musculus [35]): 2.22%
- Injected (Mus musculus [36]): 0.31%
- Injected (Mus musculus [37]): 0.03%
- Injected (Mus musculus [38]): 0.11%
- Injected (Mus musculus [39]): 18.8%
- Injected (Mus musculus [40]): 21.16%
- Injected (Mus musculus [41]): 15.25%
- Injected (Mus musculus [42]): 10%
- Injected (Mus musculus [43]): 0.9%
- Injected (Mus musculus [44]): 2.14%

Structure (SMILES): O=P(O)(O)C(NCCc1cccc(I)c1)P(=O)(O)O
- Injected (Mus musculus [4]): 0.67%
- Injected (Mus musculus [8]): 0.91%
- Injected (Mus musculus [13]): 0.4%
- Injected (Mus musculus [16]): 5.57%
- Injected (Mus musculus [18]): 0.19%
- Injected (Mus musculus [22]): 0.1%
- Injected (Mus musculus [25]): 2.49%
- Injected (Mus musculus [29]): 0.07%
- Injected (Mus musculus [33]): 0.02%
- Injected (Mus musculus [37]): 0.18%
- Injected (Mus musculus [41]): 1.39%
